Reference: ChEMBL document CHEMBL1126705, “16 beta-([18F]fluoro)estrogens: systematic investigation of a new series of fluorine-18-labeled estrogens as potential imaging agents for estrogen-receptor-positive breast tumors” (J Med Chem, 1993)

Legend:
[1] = biological target: T1, Estrogen receptor (Rattus norvegicus) (UniProt P06211+Q62986)
[2] = biological target: T2, Alpha-fetoprotein (Rattus norvegicus) (UniProt P02773); experiment: Relative binding affinity for Alphafetoprotein
T2 sequence (whole entry): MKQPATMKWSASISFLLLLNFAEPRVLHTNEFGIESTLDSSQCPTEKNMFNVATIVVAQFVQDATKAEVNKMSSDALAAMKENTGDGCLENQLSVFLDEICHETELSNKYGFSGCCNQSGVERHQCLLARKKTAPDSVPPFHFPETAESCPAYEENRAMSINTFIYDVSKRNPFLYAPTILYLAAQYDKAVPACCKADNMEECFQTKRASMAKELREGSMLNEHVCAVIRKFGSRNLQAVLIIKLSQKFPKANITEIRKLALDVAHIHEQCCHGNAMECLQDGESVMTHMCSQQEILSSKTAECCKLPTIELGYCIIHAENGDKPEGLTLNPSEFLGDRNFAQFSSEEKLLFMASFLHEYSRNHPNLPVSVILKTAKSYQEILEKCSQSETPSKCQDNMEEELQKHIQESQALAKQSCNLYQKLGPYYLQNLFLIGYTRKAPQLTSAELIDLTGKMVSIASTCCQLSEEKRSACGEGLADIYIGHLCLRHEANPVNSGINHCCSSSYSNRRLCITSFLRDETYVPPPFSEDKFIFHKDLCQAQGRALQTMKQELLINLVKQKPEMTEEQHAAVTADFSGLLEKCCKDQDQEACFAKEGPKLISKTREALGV

[3] = Partition coefficient (logP); assay type: physicochemical; details: octanol/water
Summary of the method: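 Octanol/water log P estimated from log k'w measured by reversed-phase HPLC (Minick method) on a C8 silica column.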

[4] = biological target: T1, Estrogen receptor (Rattus norvegicus); remark: listed apart in the source
[5] = biological target: T3, Sex hormone-binding globulin (Homo sapiens) (UniProt P04278); experiment: Relative binding affinity against sex steroid binding protein (SBP)
T3 sequence (whole entry): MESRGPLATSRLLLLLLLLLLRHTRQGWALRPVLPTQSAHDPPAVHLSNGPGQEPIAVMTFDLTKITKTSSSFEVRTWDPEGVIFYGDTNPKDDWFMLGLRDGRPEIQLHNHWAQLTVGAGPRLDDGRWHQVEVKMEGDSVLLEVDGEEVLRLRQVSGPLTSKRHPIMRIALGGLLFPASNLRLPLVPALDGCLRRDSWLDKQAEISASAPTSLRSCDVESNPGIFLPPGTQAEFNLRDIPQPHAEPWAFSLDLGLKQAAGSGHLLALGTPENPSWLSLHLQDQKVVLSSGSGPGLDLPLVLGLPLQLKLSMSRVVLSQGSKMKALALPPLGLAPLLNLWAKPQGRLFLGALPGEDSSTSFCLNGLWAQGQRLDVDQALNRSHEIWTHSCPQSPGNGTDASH

Rattus norvegicus [6] = experiment: Tested in vivo for the biodistribution in rat liver at 1 hour after intravenous dose of 50 microCi of drug in 10%ethanol saline; assay type: ADME, organism-based
Summary of the method: (§1)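 Immature (25-day-old) female Sprague-Dawley rats, ether-anesthetized, given the fluorine-18-labeled estrogen by femoral vein injection in 10% ethanol saline. […] Other groups were killed by decapitation at 1 or 3 h. Blood and organs were weighed and gamma-counted. Data are % injected dose/g, mean ± SD, typically n = 5 per group.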

Rattus norvegicus [7] = experiment: Tested in vivo for the biodistribution in rat liver after 3 hours following an intravenous dose of 50 microCi of drug in 10%ethanol saline; assay type: ADME, organism-based
Summary of the method: as §1

Rattus norvegicus [8] = experiment: Tested in vivo for the biodistribution in rat uterus/blood at 1 hour after intravenous dose of 50 microCi of the drug and 15 ug of estradiol; assay type: ADME, organism-based
Summary of the method: (§2)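 Female Sprague-Dawley rats, 25 days old (~40–53 g), ether-anesthetized, given the 18F-labeled estrogen iv via femoral vein in 10% ethanol saline. […] Others were sacrificed by decapitation at 1 or 3 h. Blood and organs were excised, weighed and gamma counted as % injected dose/g, mean ± SD, typically n = 5 (4–6).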

Rattus norvegicus [9] = experiment: Tested in vivo for the biodistribution in rat uterus at 1 hour after intravenous dose of 50 microCi of the drug and 15 ug of estradiol; assay type: ADME, organism-based
Summary of the method: as §2

Rattus norvegicus [10] = experiment: Tested in vivo for the biodistribution in rat fat at 1 hour after intravenous dose of 50 microCi of drug in 10%ethanol saline; assay type: ADME, organism-based, Adipose tissue
Summary of the method: (§3)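 Ether-anesthetized 25-day-old female Sprague-Dawley rats (~40–53 g) got the [18F] tracer in 10% ethanol saline via femoral vein. Rats were decapitated at 1 or 3 h, and blood and organs were weighed and gamma-counted. Values are % injected dose/g as mean ± SD, n = 5 per time point.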

Rattus norvegicus [11] = experiment: Tested in vivo for the biodistribution in rat uterus/blood at 1 hour after intravenous dose of 50 microCi of drug in 10%ethanol saline; assay type: ADME, organism-based
Summary of the method: as §2

Rattus norvegicus [12] = experiment: Tested in vivo for the biodistribution in rat liver at 1 hour after intravenous dose of 50 microCi of the drug and 15 u g of estradiol; assay type: ADME, organism-based
Summary of the method: as §1

Rattus norvegicus [13] = experiment: Tested in vivo for the biodistribution in rat uterus after 3 hours following an intravenous dose of 50 microCi of drug in 10%ethanol saline; assay type: ADME, organism-based
Summary of the method: as §1

Rattus norvegicus [14] = experiment: Tested in vivo for the biodistribution in rat ovaries at 1 hour after intravenous dose of 50 microCi of the drug and 15 ug of estradiol; assay type: ADME, organism-based, Female gonad
Summary of the method: as §1

Rattus norvegicus [15] = experiment: Tested in vivo for the biodistribution in rat bone at 1 hour after intravenous dose of 50 microCi of drug in 10%ethanol saline; assay type: ADME, organism-based, Bone element
Summary of the method: as §3

Rattus norvegicus [16] = experiment: Tested in vivo for the biodistribution in rat fat after 3 hours following an intravenous dose of 50 microCi of drug in 10%ethanol saline; assay type: ADME, organism-based, Adipose tissue
Summary of the method: as §3

Rattus norvegicus [17] = experiment: Tested in vivo for the biodistribution in rat fat at 1 hour after intravenous dose of 50 microCi of the drug and 15 ug of estradiol; assay type: ADME, organism-based, Adipose tissue
Rattus norvegicus [18] = experiment: Tested in vivo for the biodistribution in blood of female rat after 3 hours following an intravenous dose of 50 microCi of drug in 10%ethanol saline; assay type: ADME, organism-based
Summary of the method: as §3

Rattus norvegicus [19] = experiment: Tested in vivo for the biodistribution in rat ovaries at 1 hour after intravenous dose of 50 microCi of drug in 10%ethanol saline; assay type: ADME, organism-based, Female gonad
Summary of the method: as §1

Rattus norvegicus [20] = experiment: Tested in vivo for the biodistribution in rat uterus at 1 hour after intravenous dose of 50 microCi of drug in 10%ethanol saline; assay type: ADME, organism-based
Summary of the method: as §2

Rattus norvegicus [21] = experiment: Tested in vivo for the biodistribution in rat bone after 3 hours following an intravenous dose of 50 microCi of drug in 10%ethanol saline; assay type: ADME, organism-based, Bone element
Summary of the method: as §3

Rattus norvegicus [22] = experiment: Tested in vivo for the biodistribution in rat muscle after 3 hours following an intravenous dose of 50 microCi of drug in 10%ethanol saline; assay type: ADME, organism-based, Muscle tissue
Summary of the method: as §1

Rattus norvegicus [23] = experiment: Tested in vivo for the biodistribution in rat kidney at 1 hour after intravenous dose of 50 microCi of the drug and 15 u g of estradiol; assay type: ADME, organism-based
Summary of the method: as §1

Rattus norvegicus [24] = experiment: Tested in vivo for the biodistribution in rat muscle at 1 hour after intravenous dose of 50 microCi of the drug and 15 ug of estradiol; assay type: ADME, organism-based, Muscle tissue
Summary of the method: as §1

Rattus norvegicus [25] = experiment: Tested in vivo for the biodistribution in rat ovaries after 3 hours following an intravenous dose of 50 microCi of drug in 10%ethanol saline; assay type: ADME, organism-based, Female gonad
Summary of the method: as §1

Rattus norvegicus [26] = experiment: Tested in vivo for the biodistribution in blood of female rat at 1 hour after intravenous dose of 50 microCi of the drug and 15 u g of estradiol; assay type: ADME, organism-based
Rattus norvegicus [27] = experiment: Tested in vivo for the biodistribution in rat muscle at 1 hour after intravenous dose of 50 microCi of drug in 10%ethanol saline; assay type: ADME, organism-based, Muscle tissue
Summary of the method: as §1

Rattus norvegicus [28] = experiment: Tested in vivo for the biodistribution in rat kidney after 3 hours following an intravenous dose of 50 microCi of drug in 10%ethanol saline; assay type: ADME, organism-based
Summary of the method: as §3

Rattus norvegicus [29] = experiment: Tested in vivo for the biodistribution in rat uterus/muscle after 3 hours following an intravenous dose of 50 microCi of drug in 10%ethanol saline; assay type: ADME, organism-based, Muscle tissue
Summary of the method: as §2

Rattus norvegicus [30] = experiment: Tested in vivo for the biodistribution in blood of female rat at 1 hour after intravenous dose of 50 microCi of drug in 10%ethanol saline; assay type: ADME, organism-based
Summary of the method: as §3

Rattus norvegicus [31] = experiment: Tested in vivo for the biodistribution in rat thymus at 1 hour after intravenous dose of 50 microCi of the drug and 15 ug of estradiol; assay type: ADME, organism-based
Summary of the method: as §1

Rattus norvegicus [32] = experiment: Tested in vivo for the biodistribution in rat bone at 1 hour after intravenous dose of 50 microCi of the drug and 15 ug of estradiol; assay type: ADME, organism-based, Bone element
Rattus norvegicus [33] = experiment: Tested in vivo for the biodistribution in rat thymus at 1 hour after intravenous dose of 50 microCi of drug in 10%ethanol saline; assay type: ADME, organism-based
Summary of the method: as §1

Rattus norvegicus [34] = experiment: Tested in vivo for the biodistribution in rat uterus/muscle at 1 hour after intravenous dose of 50 microCi of drug in 10%ethanol saline; assay type: ADME, organism-based, Muscle tissue
Summary of the method: as §2

Rattus norvegicus [35] = experiment: Tested in vivo for the biodistribution in rat uterus/muscle at 1 hour after intravenous dose of 50 microCi of the drug and 15 ug of estradiol; assay type: ADME, organism-based, Muscle tissue
Summary of the method: as §2

Rattus norvegicus [36] = experiment: Tested in vivo for the biodistribution in rat uterus/blood after 3 hours following an intravenous dose of 50 microCi of drug in 10%ethanol saline; assay type: ADME, organism-based
Summary of the method: as §2

Rattus norvegicus [37] = experiment: Tested in vivo for the biodistribution in rat thymus after 3 hours following an intravenous dose of 50 microCi of drug in 10%ethanol saline; assay type: ADME, organism-based
Summary of the method: as §1

Rattus norvegicus [38] = experiment: Tested in vivo for the biodistribution in rat kidney at 1 hour after intravenous dose of 50 microCi of drug in 10%ethanol saline; assay type: ADME, organism-based
Summary of the method: as §3

With CCC1C[C@]2(C)[C@@H](O)CC[C@H]2[C@@H]2CCc3cc(O)ccc3[C@@H]12 (stereo partly drawn) the NSB [1] was 2.1, the relative binding affinity (RBA) [2] was 1.21 and the logP [3] was 3.9. It also gave a BSI [4] of 648 and a relative binding affinity (RBA) [5] of 40.8.
With C#C[C@]1(O)[C@@H](F)C[C@H]2[C@@H]3CCc4cc(O)ccc4[C@H]3[C@@H](CC)C[C@@]21C the Injected (Rattus norvegicus [6]) was 4.023%, the Injected (Rattus norvegicus [7]) was 4.003% and the Injected (Rattus norvegicus [8]) was 4.03%. It also gave an NSB [1] of 2.43, an Injected (Rattus norvegicus [9]) of 0.88% and an Injected (Rattus norvegicus [10]) of 3.375%. It also gave an Injected (Rattus norvegicus [11]) of 33.61%, an Injected (Rattus norvegicus [12]) of 3.888% and an Injected (Rattus norvegicus [13]) of 9.09%. The Injected (Rattus norvegicus [14]) was 1.712%, the Injected (Rattus norvegicus [15]) was 1.365% and the Injected (Rattus norvegicus [16]) was 1.805%. It also gave an Injected (Rattus norvegicus [17]) of 2.174%, an Injected (Rattus norvegicus [18]) of 0.144% and an Injected (Rattus norvegicus [19]) of 3.934%. It also gave an Injected (Rattus norvegicus [20]) of 8.2%, a relative binding affinity (RBA) [2] of 0.147 and an Injected (Rattus norvegicus [21]) of 1.606%. For the same compound, the Injected (Rattus norvegicus [22]) was 0.382%, the logP [3] was 4.12 and the Injected (Rattus norvegicus [23]) was 0.709%. The Injected (Rattus norvegicus [24]) was 0.262%, the Injected (Rattus norvegicus [25]) was 3.115% and the Injected (Rattus norvegicus [26]) was 0.227%. For the same compound, the Injected (Rattus norvegicus [27]) was 0.725%, the Injected (Rattus norvegicus [28]) was 1.03% and the Injected (Rattus norvegicus [29]) was 23.55%. For the same compound, the Injected (Rattus norvegicus [30]) was 0.264%, the Injected (Rattus norvegicus [31]) was 0.277% and the Injected (Rattus norvegicus [32]) was 1.037%. For the same compound, the BSI [4] was 189, the Injected (Rattus norvegicus [33]) was 0.815% and the Injected (Rattus norvegicus [34]) was 11.41%. It also gave an Injected (Rattus norvegicus [35]) of 3.5%, a relative binding affinity (RBA) [5] of 11 and an Injected (Rattus norvegicus [36]) of 64.53%. For the same compound, the Injected (Rattus norvegicus [37]) was 0.493% and the Injected (Rattus norvegicus [38]) was 1.886%.
CO[C@H]1C[C@]2(C)[C@@H](O)CC[C@H]2[C@@H]2CCc3cc(O)ccc3[C@H]21 showed an NSB [1] of 0.57, a relative binding affinity (RBA) [2] of 0.26 and a logP [3] of 2.72. The BSI [4] was 151 and the relative binding affinity (RBA) [5] was 1.72.
Work on C#C[C@]1(O)CC[C@H]2[C@@H]3CCc4cc(O)ccc4[C@H]3C(CC)C[C@@]21C (stereo partly drawn) yielded an NSB [1] of 2.86, a relative binding affinity (RBA) [2] of 0.347 and a logP [3] of 4.28. For the same compound, the BSI [4] was 331 and the relative binding affinity (RBA) [5] was 41.2.
